Here are results for 23 molecules from ChEMBL document CHEMBL1130207, “Structure-activity relationships for acridine-substituted analogues of the mixed topoisomerase I/II inhibitor N-[2-(dimethylamino)ethyl]acridine-4-carboxamide” (J Med Chem, 1997).

pIC50: −log10 of the molar value.

As usually defined, the pIC50 is the IC50 on a negative log10 scale, so that one unit is a factor of ten. Read a low pIC50 as a large IC50.

In assay [1] the test system is Jurkat. Kind of assay: Inhibitory concentration required to reduce human Jurkat leukemia (JLC sensitive, wild type) cell number to 50% of control cultures. In kind it is functional, cell-based.
Assay [2] concerns Jurkat. Kind of assay: Ratio of IC50 of Jurkat leukemia amsacrine (JLA) to the IC50 of Jurkat leukemia (JLC sensitive, wild type). Type of assay: functional, Homo sapiens. The method in brief: (§1)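 Jurkat lines were each plated at 3.75 × 10³ per well and grown 4 days with drug: parental JL_C, amsacrine-resistant JL_A and doxorubicin-resistant JL_D. Growth was read by sulforhodamine assay. IC50 is the concentration giving 50% of control cell number. Ratio is IC50 in JL_A or JL_D divided by IC50 in JL_C.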

The test system of the next assay is P388. Kind of assay: Inhibitory concentration required to reduce murine p388 leukemia cell number to 50% of control cultures. In kind it is functional, cell-based. Conditions: Mus musculus.
Assay [3] deals with Jurkat. Kind of assay: Ratio of IC50 of mutant Jurkat leukemia (JLD) to the IC50 of Jurkat leukemia (JLC sensitive, wild type). In kind it is functional, Homo sapiens. The method in brief: as §1
For another assay, the system named is LLTC cell line. Kind of assay: Inhibitory concentration required to reduce Lewis lung carcinoma cell number to 50% of control cultures. Conditions: Mus musculus. In kind it is functional, cell-based. Summed up:
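Lewis lung carcinoma cells seeded at 10³ per well and exposed to drug for 4 days. Growth read by sulforhodamine assay; IC50 is the drug concentration (nM) that cuts cell number to 50% of control cultures. Value is the mean of at least two independent determinations done in duplicate; coefficient of variation 7.9–8.5%.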

Take `CN(C)CCNC(=O)c1cccc2cc3c(Cl)cccc3nc12`: the pIC50 in the assay with Jurkat [1] is 6.04; in the assay on P388, 6.92; in the assay on LLTC cell line, 6.59. Besides, the Ratio in the assay on Jurkat [2] turned out to be 1.25; in the assay with Jurkat [3], 1.3.
As to `CN(C)CCNC(=O)c1cccc2cc3cc(Br)ccc3nc12`, the pIC50 was 6.12 with Jurkat [1], 7.06 in the assay with P388 and 6.35 in the assay with LLTC cell line. The figures for the Ratio with Jurkat [2] and in the assay with Jurkat [3] were 0.8 and 1, respectively.
In the same order, the values of `CN(C)CCNC(=O)c1cccc2cc3cc(C(C)(C)C)ccc3nc12` are 5.36, 5.20, 5.34, 1.1 and 1.2.
On to `CN(C)CCNC(=O)c1cccc2c(N)c3ccccc3nc12`, for which the pIC50 with Jurkat [1] was 7.57; in the assay with P388, 8.10; in the assay with LLTC cell line it was 8.28. Moreover, the Ratio is listed as 4.6 with Jurkat [2] and 6.1 in the assay with Jurkat [3].
With `CN(C)CCNC(=O)c1cccc2cc3cc(N(C)C)ccc3nc12`, the pIC50 was 5.61 in the assay on Jurkat [1], 5.96 with P388 and 5.77 in the assay with LLTC cell line. Moreover, the Ratio with Jurkat [2] and in the assay on Jurkat [3] was 1.8 in each case.
On to `CN(C)CCNC(=O)c1cccc2cc3cc(C(F)(F)F)ccc3nc12`, for which the pIC50 with Jurkat [1] is 5.19; with P388, 5.07; with LLTC cell line, 5.23. Moreover, the Ratio in the assay on Jurkat [2] was 0.8; with Jurkat [3] it was 1.
In the same order, the values of `CN(C)CCNC(=O)c1cccc2cc3ccc(Br)cc3nc12` are 6.35, 6.80, 6.64, 0.9 and 1.1.
On the same counts, the results for `Cc1ccc2cc3cccc(C(=O)NCCN(C)C)c3nc2c1` are 6.20, 7.02, 6.75, 1.3 and 1.5.
As to `CN(C)CCNC(=O)c1cccc2cc3cc(O)ccc3nc12`, the results for the pIC50 in the assay on Jurkat [1], with P388 and with LLTC cell line were 6.29, 6.77 and 6.33, respectively. Moreover, the values for the Ratio in the assay on Jurkat [2] and in the assay with Jurkat [3] were 2.5 and 3, respectively.
As to `CN(C)CCNC(=O)c1ccc2nc3c(C(=O)NCCN(C)C)cccc3cc2c1`, the pIC50 in the assay on Jurkat [1] is 5.95; with P388, 6.05; in the assay on LLTC cell line, 5.55. The Ratio in the assay with Jurkat [2] came out at 0.6; with Jurkat [3], 1.
On the same counts, the results for `CN(C)CCNC(=O)c1cccc2cc3cccc(F)c3nc12` are 6.99, 7.85, 7.68, 4.5 and 5.6.
As for `CN(C)CCNC(=O)c1cccc2cc3ccc(F)cc3nc12`, the pIC50 in the assay with Jurkat [1] is 6.34; with P388 it was 7.31; in the assay with LLTC cell line, 6.91. Moreover, the Ratio is recorded as 1.5 with Jurkat [2] and 1.9 in the assay on Jurkat [3].
As for `Cc1c2ccccc2nc2c(C(=O)NCCN(C)C)cccc12`, the values for the pIC50 in the assay on Jurkat [1], in the assay with P388 and in the assay with LLTC cell line were 6.36, 6.82 and 6.79, respectively. In addition, the values for the Ratio in the assay with Jurkat [2] and with Jurkat [3] were 0.85 and 1, respectively.
For the molecule `CN(C)CCNC(=O)c1cccc2cc3ccc(Cl)cc3nc12`, the pIC50 in the assay on Jurkat [1] is 6.40; with P388 it was 6.90; in the assay on LLTC cell line, 6.81. In addition, the Ratio is recorded as 1.1 with Jurkat [2] and 1.3 with Jurkat [3].
On to `CC(C)c1ccc2nc3c(C(=O)NCCN(C)C)cccc3cc2c1`, for which the figures for the negative logarithm of the IC50 (pIC50) with Jurkat [1], in the assay on P388 and in the assay with LLTC cell line were 5.15, 5.43 and 5.24, respectively. Also, the Ratio in the assay on Jurkat [2] was 0.9; in the assay on Jurkat [3] it was 1.2.
`CN(C)CCNC(=O)c1cccc2cc3cc(Cl)ccc3nc12`: the pIC50 was 6.12 in the assay on Jurkat [1], 6.60 in the assay with P388 and 6.33 in the assay with LLTC cell line. The Ratio was 0.8 in the assay with Jurkat [2] and 1 with Jurkat [3].
As to `CCc1cccc2cc3cccc(C(=O)NCCN(C)C)c3nc12`, the figures for the pIC50 in the assay on Jurkat [1], in the assay with P388 and with LLTC cell line were 6.86, 7.74 and 7.70, respectively. Also, the Ratio in the assay on Jurkat [2] is given as 4.1; in the assay on Jurkat [3], 4.4.
On the same counts, the results for `CC(C)c1cccc2cc3cccc(C(=O)NCCN(C)C)c3nc12` are 5.60, 6.19, 6.08, 1 and 1.
For `CN(C)CCNC(=O)c1cccc2cc3ccc(C(F)(F)F)cc3nc12`, the negative logarithm of the IC50 (pIC50) is 5.87 with Jurkat [1], 5.95 in the assay with P388 and 5.76 with LLTC cell line. Further, the Ratio in the assay with Jurkat [2] amounted to 0.9; with Jurkat [3] it was 1.
In the same order, the values of `CN(C)CCNC(=O)c1cccc2c(-c3ccccc3)c3ccccc3nc12` are 5.57, 5.39, 5.92, 0.8 and 1.1.
For the molecule `CN(C)CCNC(=O)c1cccc2cc3ccccc3nc12`, the values for the pIC50 in the assay on Jurkat [1], with P388 and with LLTC cell line were 6.24, 7.01 and 6.72, respectively. For the same molecule, the figures for the Ratio in the assay on Jurkat [2] and with Jurkat [3] were 1.9 and 2.3, respectively.
For the molecule `COc1cc(NS(C)(=O)=O)ccc1Nc1c2ccccc2nc2ccccc12` [AMSACRINE], the pIC50 in the assay on Jurkat [1] was 7.43; with P388, 7.70; in the assay on LLTC cell line it was 7.92. The results for the Ratio in the assay on Jurkat [2] and in the assay with Jurkat [3] were 84.9 and 73.7, respectively.
`COc1cccc2c1C(=O)c1c(O)c3c(c(O)c1C2=O)C[C@@](O)(C(=O)CO)C[C@@H]3O[C@H]1C[C@H](N)[C@H](O)[C@H](C)O1` [DOXORUBICIN]: the negative logarithm of the IC50 (pIC50) was 8.02 with Jurkat [1], 7.82 in the assay on P388 and 7.66 in the assay with LLTC cell line. For the same molecule, the Ratio in the assay on Jurkat [2] amounted to 4.39; with Jurkat [3], 12.7.
